The list is not random: actives were taken first. Their share in the collection is about 2%.
FLuc stim CS: FLuc activators, initial screening, artefact control for FLuc-dependent activation tests, biochemical, ATPlite luminescence | ATPlite luciferase biochemical, 10 min; 0 = ATP-free wells, 1 = DMSO control | 200,000 tested, under 10 active | activation factor at 10 µM | Luciferin 4-monooxygenase (Photinus pyralis), P08659;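 active means luciferase activation factor, scaled between plate controls, of at least 2 with compound at 10 µM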
Target sequence (P08659 whole entry, looked up): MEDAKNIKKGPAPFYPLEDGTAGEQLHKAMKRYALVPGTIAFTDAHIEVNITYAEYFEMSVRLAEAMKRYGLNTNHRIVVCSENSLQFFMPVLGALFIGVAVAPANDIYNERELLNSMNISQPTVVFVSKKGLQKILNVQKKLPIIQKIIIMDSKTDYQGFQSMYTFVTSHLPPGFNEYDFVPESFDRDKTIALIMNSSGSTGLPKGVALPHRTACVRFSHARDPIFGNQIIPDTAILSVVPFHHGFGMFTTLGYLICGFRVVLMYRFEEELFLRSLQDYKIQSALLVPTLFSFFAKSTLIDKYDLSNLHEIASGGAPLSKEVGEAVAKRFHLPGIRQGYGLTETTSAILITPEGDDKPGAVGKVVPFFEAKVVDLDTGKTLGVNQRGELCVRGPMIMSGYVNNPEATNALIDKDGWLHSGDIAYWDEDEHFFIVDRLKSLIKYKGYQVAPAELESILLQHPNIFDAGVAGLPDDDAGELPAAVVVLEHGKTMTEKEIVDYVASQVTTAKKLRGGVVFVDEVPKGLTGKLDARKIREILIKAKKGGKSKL
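Material: Luciferase/luciferin reagent mix | Doses: Test compounds dosed from 2 mM stocks in 100% DMSO | Timing: 10 min incubation after luciferase reagent addition, room temperature | Measured by: Luminescence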
PPC-1+TRAIL kill: compounds killing PPC-1 cancer cells with TRAIL present, primary screen, TRAIL potentiator project, ATPLite luminescence, uHTS; actives 0.41% (n = 220,000); cell killing (% activity), % at 4 µM or 5 µM; AID 1443, 2008; PPC-1 cells + TRAIL, ATPLite viability luminescence;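 active means cell killing above 50% in the first pass at 4 µM, then a duplicate retest at 5 µM averaging 50% or more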
TRAIL sens C8: viability loss with TRAIL in NB7+C8 cells, primary screen, TRAIL sensitizer project, cell-based, ATPlite luminescence; inhibition (viability loss, TRAIL sensitization), % at 10 µM; actives 1% (n = 360,000);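 active means compounds causing at least 50% loss of cell viability in the single-dose screen, relative to plate controls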
HSP90 refold inh: HSP90 inhibitors, primary screen, cell lysate, luminescence; Heat shock protein HSP 90 (rabbit reticulocyte lysate; luciferase refolding); Rabbit reticulocyte lysate, luciferase refolding luminescence, 3 h; inhibition, % at 5.6 µM; actives 0.91% (n = 290,000);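 active means inhibition above the screen-wide mean plus 3 SD, computed separately per campaign, cut at about 16% in these data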;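 further: inhibitors lower the luminescence because luciferase stays unfolded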
FLuc inhib CS: firefly luciferase enzyme inhibitors, primary screen, artefact control for luciferase-based inhibitor screens, biochemical, luminescence, ATPLite. 10 min. inhibition, % at 10 µM. actives 1.5% (n = 200,000);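 active means inhibition above about 50% when tested at 10 µM, limit read from the data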
Hits are given with their value; i = inactive; nt = no result given.

SMILES | FLuc stim CS | PPC-1+TRAIL kill | TRAIL sens C8 | HSP90 refold inh | FLuc inhib CS
COCC(=O)Nc1nnc(-c2ccc(C(C)(C)C)cc2)s1 | i | i | i | i | 60
CCCc1nnc(SCC(=O)Nc2cccc(C(F)(F)F)c2)o1 | nt | nt | i | i | nt
FC(F)(F)c1ccccc1Cc1c(-c2ccc(Cl)cc2)nc2ccc(Br)cn12 | nt | nt | i | nt | nt
O=C(Nc1cccc(F)c1)c1ccc2c(c1)OCCO2 | nt | nt | i | i | nt
CN(C)S(=O)(=O)c1cccc(C(=O)OCC(=O)NC2CCCc3ccccc32)c1 (stereo unspecified) | i | i | i | i | 57
Cc1ccc(C(=O)Nc2ncc([N+](=O)[O-])s2)cc1 | nt | nt | 77.4 | 80.0 | nt
COc1ccc(C(=O)Nc2ccccc2C(=O)O)cc1NC(=O)C(c1ccccc1)c1ccccc1 | nt | i | i | i | nt
CCN(C(=O)COC(=O)c1c(NC(C)=O)sc(C)c1C)c1c(N)n(Cc2ccccc2)c(=O)[nH]c1=O | nt | nt | i | nt | nt
COCCCN=C1NN=C(c2cc(C)n(-c3ccccc3)c2C)CS1 | i | i | i | i | i
O=C(Nc1ccc(F)cc1)C(c1cc2ccccc2o1)N1CCN(CC(=O)N2CCCC2)CC1 (stereo unspecified) | nt | nt | i | nt | nt
CCCS(=O)(=O)NC(=O)C1(C)CCN(C(=O)c2snnc2C)C1 (stereo unspecified) | nt | nt | i | nt | nt
c1ccc(C2=NNC(=NCc3ccc4c(c3)OCO4)SC2)cc1 | i | i | i | i | i
N/C(Cc1ccc(Cl)cc1)=N\OC(=O)c1cccc2ccccc12 | i | i | 68 | i | i
CCCNC(=O)CS(=O)(=O)c1ccccc1 | nt | nt | i | i | nt
CCCCC(=O)Nc1cc(OC)c(NC(=S)Nc2ccc(OC)cc2)cc1OC | nt | nt | i | nt | nt
Cc1cccc(-c2cc(C(=O)NCc3ccccn3)c3ccccc3n2)c1 | i | i | i | i | i
O=C(c1cc(-c2ccc(Br)cc2)on1)N1CCc2ccccc2C1 | nt | nt | i | i | nt
COc1cc(/C=N/NC(=O)c2cc(-c3cccc(OC(C)C)c3)nc3ccccc23)ccc1O | nt | nt | 53 | nt | nt
CC1(C)Oc2ccc(NC(=O)c3ccco3)cc2O1 | i | i | i | i | 63
Cc1ccc(S(=O)(=O)/N=C2\C=C(NS(=O)(=O)c3ccccc3)C(=O)c3ccccc32)c(C)c1 | nt | nt | i | nt | nt
COc1cccc(NC(=O)Nc2nc(-c3ccc(OC)c(OC)c3)cs2)c1 | nt | nt | 97 | i | nt
O=c1c2ccccc2sc2ccc(C#CC3(O)CCCCC3)cc12 | nt | nt | 93 | nt | nt
CCOc1ccc(NC(=O)c2nsc(Cl)c2Cl)cc1 | i | i | i | i | 51
CNC[C@@H]1Oc2cc(Br)ccc2S(=O)(=O)N([C@@H](C)CO)C[C@@H]1C | nt | nt | i | nt | nt
O=C(Cc1ccccc1)NN1C(=O)/C(=C/c2ccccc2C(=O)O)SC1=S | i | i | i | i | i
SMILES | FLuc stim CS | PPC-1+TRAIL kill | TRAIL sens C8 | HSP90 refold inh | FLuc inhib CS
CC(=O)n1cc(CO)c2ccccc21 | nt | nt | i | i | nt
CC(C)Oc1ccc(C(=O)Nc2nnc(SCC(=O)N3CCOCC3)s2)cc1 | i | 94 | 98 | 16 | 97
C/C(=C\C(=O)c1ccc(C)cc1)Nc1cccc(O)c1 | i | i | i | i | 65.4
CCc1ccccc1Nc1ccc(C(=O)O)cc1N | i | i | i | i | i
CN(C)S(=O)(=O)c1ccc(NC(=O)c2ccccn2)cc1 | i | i | i | i | i
O=C(/C=C/[C@H]1O[C@@H](n2ccc(=O)[nH]c2=O)[C@H](O)[C@@H]1O)NCCCc1ccccc1 | nt | nt | i | nt | nt
O=C(/C=C/c1ccc(F)cc1)NC(=S)Nc1ccccc1C(=O)NC1CCCCC1 | i | i | 59 | i | i
Cc1c(CC(=O)O)c(=O)oc2cc(OCc3ccc(Br)cc3)ccc12 | nt | nt | i | 17 | nt
C/C(=N\NC(=O)c1cc2ccccc2cc1O)c1ccccn1 | nt | nt | 58 | i | nt
O=C1NC[C@@H](CCCCN2C[C@H](Cc3ccc(O)cc3)N(Cc3ccccc3)C(=O)C2=O)N(Cc2ccccc2)C1=O | nt | nt | i | nt | nt
Cc1ccccc1CS(=O)(=O)Cc1ccc(C(=O)NCc2ccccn2)o1 | i | i | i | i | i
Cc1ccc(Nc2nc(CSc3nnnn3C)cs2)cc1 | i | i | 51 | i | 62
CN(C)c1ccc(C=c2c3cc([N+](=O)[O-])ccc3n3c2cc(-c2ccccc2)[n+]3C)cc1 | nt | nt | 76 | nt | nt
Cc1ccc2nc3sc(C(=O)NCc4ccco4)c(N)c3cc2c1 | i | i | i | i | 50
COc1ccc(Nc2nc(-c3cc4cccc(OC)c4oc3=O)cs2)cc1 | i | i | i | i | i
Cc1nn(Cc2ccc(C(=O)Nc3nc4c(C)cccc4s3)o2)c(C)c1Br | i | i | i | i | i
O=C1/C(=N\S(=O)(=O)c2cccs2)C([n+]2cccc(Cc3ccccc3)c2)=C([O-])c2ccccc21 | nt | i | 48 | i | nt
CCOC(=O)CN1C(=O)SC(CC(=O)Nc2nccs2)C1=O (stereo unspecified) | i | i | 60 | i | i
CC(C)(C)NC(=O)NC(=O)Cn1ccsc1=N | i | i | i | i | i
Cc1cc(C)nc(SCc2cc(=O)c(OC(=O)c3ccc(Br)o3)co2)n1 | i | i | i | i | 60
COc1ccc(S(=O)(=O)N(C)C)cc1NC(=O)c1ccc2c(c1)NC(=O)C(C)S2 (stereo unspecified) | nt | nt | i | nt | nt
COc1ccc(C2CC(c3ccc(Br)cc3)=NN2C(=O)CSC2=NN3CCCC(=O)N=C3S2)cc1 (stereo unspecified) | nt | nt | 93 | i | nt
CC(C)C(=O)Nc1ccc2nn(-c3ccccc3)nc2c1 | i | i | 54 | i | 69
COc1ccc2c(c1)CC/C2=N\OC(=O)c1ccccc1C | i | i | i | i | 75
O=C(O)c1cccc(CN2C(=O)SC(Nc3cccc4ccccc34)C2=O)c1 (stereo unspecified) | i | i | i | i | 58
SMILES | FLuc stim CS | PPC-1+TRAIL kill | TRAIL sens C8 | HSP90 refold inh | FLuc inhib CS
CC(=O)Nc1cc(-c2cccc(C(=O)NCCN(C)C)c2)cn2c(-c3ccccc3)cnc12 | nt | nt | i | nt | nt
COc1ccccc1C(=O)N/C(=C\c1cn(C)c2ccccc12)C(=O)N1CCCC1 | nt | nt | i | i | nt
COC[C@@H]1CCCN1c1ccc2c(c1)O[C@@H](COCc1ccccc1)CN([C@H](C)c1ccccc1)S2(=O)=O | nt | nt | i | nt | nt
Cc1cc(O)ccc1Nc1nc(-c2cccs2)cs1 | i | i | i | i | 78
N#C/C(=C/c1ccc(N2CCOCC2)o1)C(=O)Nc1ccccc1 | i | i | i | i | 55
CCc1ccc(C(=O)Cn2ncc(Cl)c(Cl)c2=O)cc1 | i | i | 97.0 | i | i
CC(=O)Nc1cccc(NC(=O)c2cc3ccccc3o2)c1 | i | i | i | i | 64
O=C(Nc1nc(=O)c2ccccc2s1)c1ccc(F)cc1 | i | i | 54.8 | i | 53.7
Cc1ccc(-c2cc3nc(-c4ccccc4)cc(N)n3n2)cc1 | i | i | i | i | i
CN=c1sc2c(n1C)C(=O)c1ccccc1C2=O | nt | nt | 76 | nt | nt
O=C(Nc1ccccc1NC(=O)c1csnn1)c1csnn1 | i | i | i | i | i
Nc1ccc2nc(-c3ccccc3)c(-c3ccccc3)nc2c1 | nt | nt | i | i | nt
CCOC(=O)COc1ccc2c(=O)c(-c3ccccc3)coc2c1 | nt | i | i | i | nt

Bioassay records: PubChem BioAssay, several laboratories
